Laboratory results reported in ChEMBL document CHEMBL4350993, “Dipropargyl substituted diphenylpyrimidines as dual inhibitors of monoamine oxidase and acetylcholinesterase” (Eur J Med Chem, 2019).

Experiments:
Acetylcholinesterase = Acetylcholinesterase (Electrophorus electricus, UniProt O42275); assay: Inhibition of electric eel AChE assessed as reduction in production of H202 using acetylcholine as substrate incubated for 15 mins followed by substrate addition by horse radish peroxidase/Amplex red reagent based fluorescence assay
Sequence of Acetylcholinesterase (O42275 whole entry): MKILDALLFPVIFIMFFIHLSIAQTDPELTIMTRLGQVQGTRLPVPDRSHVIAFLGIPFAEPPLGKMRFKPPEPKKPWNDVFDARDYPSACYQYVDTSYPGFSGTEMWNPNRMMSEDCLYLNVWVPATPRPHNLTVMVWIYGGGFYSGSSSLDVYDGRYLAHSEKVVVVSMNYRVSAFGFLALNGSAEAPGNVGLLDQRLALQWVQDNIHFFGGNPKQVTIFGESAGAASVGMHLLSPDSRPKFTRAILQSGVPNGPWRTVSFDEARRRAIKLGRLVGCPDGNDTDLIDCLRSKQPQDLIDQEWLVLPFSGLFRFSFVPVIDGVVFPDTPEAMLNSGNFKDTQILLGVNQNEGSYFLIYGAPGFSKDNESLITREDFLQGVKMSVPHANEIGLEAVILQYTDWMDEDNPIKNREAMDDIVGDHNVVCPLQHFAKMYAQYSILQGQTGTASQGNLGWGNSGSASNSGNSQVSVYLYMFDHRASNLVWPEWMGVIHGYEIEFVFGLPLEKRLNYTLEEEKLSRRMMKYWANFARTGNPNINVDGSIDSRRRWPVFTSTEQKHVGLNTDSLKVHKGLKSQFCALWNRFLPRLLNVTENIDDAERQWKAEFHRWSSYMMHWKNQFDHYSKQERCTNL

[1] = target: T1, Amine oxidase [flavin-containing] B (Homo sapiens, UniProt P27338); assay: (§1) Inhibition of human recombinant microsomal MAO-B expressed in baculovirus infected BTI-TN-5B1-4 cells assessed as reduction in production of H202 using p-tyramine as substrate incubated for 30 mins followed by substrate addition by horse radish peroxidase/Amplex red reagent based fluorescence assay; type: cell-based
T1 sequence (P27338 whole entry): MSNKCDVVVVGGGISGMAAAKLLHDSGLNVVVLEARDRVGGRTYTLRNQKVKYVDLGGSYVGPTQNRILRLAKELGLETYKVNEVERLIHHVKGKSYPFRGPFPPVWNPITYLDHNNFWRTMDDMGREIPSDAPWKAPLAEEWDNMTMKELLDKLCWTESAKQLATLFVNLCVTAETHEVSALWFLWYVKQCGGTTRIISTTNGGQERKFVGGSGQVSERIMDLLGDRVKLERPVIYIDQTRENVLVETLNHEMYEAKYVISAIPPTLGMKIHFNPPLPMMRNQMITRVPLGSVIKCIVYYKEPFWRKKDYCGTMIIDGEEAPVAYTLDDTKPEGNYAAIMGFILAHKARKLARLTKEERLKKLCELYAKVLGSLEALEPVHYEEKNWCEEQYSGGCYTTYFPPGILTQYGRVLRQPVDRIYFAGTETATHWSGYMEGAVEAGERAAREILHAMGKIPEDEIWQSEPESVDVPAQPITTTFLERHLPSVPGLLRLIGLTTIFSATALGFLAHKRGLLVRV

Homo sapiens = species: Homo sapiens; assay: Selectivity index, ratio of IC50 for human recombinant microsomal MAO- A expressed in baculovirus infected BTI-TN-5B1- 4 cells using p-tyramine as substrate to IC50 for human recombinant microsomal MAO- B expressed in baculovirus infected BTI-TN-5B1- 4 cells using p-tyramine as substrate by horse radish peroxidase/Amplex red reagent based fluorescence assay
How it was run: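 Recombinant hMAO-A (1.1 µg) or hMAO-B (7.5 µg) preincubated with inhibitor over a concentration range for 30 min at 37 °C in 0.05 M sodium phosphate, pH 7.4. Reaction started with 1 mM p-tyramine, 200 µM Amplex Red and 1 U/mL HRP (final concentrations). H₂O₂ was read by fluorescence (ex 545/em 590 nm) after 30 min dark incubation. Background without enzyme was subtracted; vehicle served as control.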

[2] = target: T2, Amine oxidase [flavin-containing] A (Homo sapiens, UniProt P21397); assay: Inhibition of human recombinant microsomal MAO-A expressed in baculovirus infected BTI-TN-5B1-4 cells assessed as reduction in production of H202 using p-tyramine as substrate incubated for 30 mins followed by substrate addition by horse radish peroxidase/Amplex red reagent based fluorescence assay; type: cell-based
T2 sequence (P21397 whole entry): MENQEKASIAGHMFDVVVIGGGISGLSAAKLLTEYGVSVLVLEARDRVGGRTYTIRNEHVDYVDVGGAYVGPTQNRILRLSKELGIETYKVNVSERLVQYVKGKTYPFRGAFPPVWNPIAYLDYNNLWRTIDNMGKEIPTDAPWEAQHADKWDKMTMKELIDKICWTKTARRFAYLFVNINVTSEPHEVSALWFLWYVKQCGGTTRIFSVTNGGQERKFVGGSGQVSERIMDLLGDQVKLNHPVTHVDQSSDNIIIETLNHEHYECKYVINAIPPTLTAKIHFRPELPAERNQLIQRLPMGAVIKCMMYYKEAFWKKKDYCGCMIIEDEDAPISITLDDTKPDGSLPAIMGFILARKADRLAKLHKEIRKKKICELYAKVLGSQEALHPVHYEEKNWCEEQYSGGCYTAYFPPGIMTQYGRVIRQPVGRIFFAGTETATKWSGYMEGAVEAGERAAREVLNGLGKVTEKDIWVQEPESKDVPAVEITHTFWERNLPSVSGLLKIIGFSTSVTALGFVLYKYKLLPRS

[3] = target: T2, Amine oxidase [flavin-containing] A; assay: as §1, with “MAO- A” for “MAO-B”, “BTI-TN-5B1- 4” for “BTI-TN-5B1-4”, “H202 at 50 uM” for “H202”; conditions: 0.5 h
How it was run: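 Recombinant hMAO-A (1.1 µg protein) preincubated 30 min at 37 °C with test compound in 0.05 M sodium phosphate, pH 7.4. Reaction started with (final) 200 µM Amplex Red, 1 U/mL HRP and 1 mM p-tyramine. After 30 min in the dark, H2O2 read by fluorescence (ex 545/em 590 nm) at 37 °C. Background without enzyme subtracted; vehicle control.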

| Compound | IC50 (Acetylcholinesterase) | IC50 [1] | Ratio IC50 (Homo sapiens) | IC50 ([2]; bti-tn-5b1-4) | inhibition at 50 µM [3] | IC50 ([2]; read-out: IC50) |
| --- | --- | --- | --- | --- | --- | --- |
| C#CCOc1ccc(-c2cc(-c3ccc(OCC#C)c(OCC)c3)nc(C)n2)cc1 | 6.38 µM | 11 µM | > 5 | Not Active | < 50% |  |
| C#CCOc1cccc(-c2cc(-c3cccc(OCC#C)c3)nc(-c3ccccc3)n2)c1 | 6.73 µM | 23.4 µM | > 3 | Not Active | < 50% |  |
| C#CCOc1ccc(-c2cc(-c3ccc(OCC#C)c(OCC)c3)nc(N)n2)cc1 | 7.05 µM | 14 µM | > 4 | Not Active | < 50% |  |
| C#CCOc1ccc(-c2cc(-c3ccc(OCC#C)cc3)nc(C)n2)cc1 | 1.76 µM | 7.83 µM | 4.4 |  |  | 34.1 µM |
| C#CCOc1ccc(-c2cc(-c3ccccc3OCC#C)nc(-c3ccccc3)n2)cc1 | 7.25 µM | 14.4 µM | 1.5 |  |  | 22 µM |
| C#CCOc1cccc(-c2cc(-c3cccc(OCC#C)c3)nc(N)n2)c1 | 6.99 µM | 22.1 µM | > 3 | Not Active | < 50% |  |
| C#CCOc1ccccc1-c1cc(-c2ccccc2OCC#C)nc(-c2ccccc2)n1 | 8.12 µM | 13.8 µM | > 4 | Not Active | < 50% |  |
| C#CCOc1ccc(-c2cc(-c3ccc(OCC#C)c(OCC)c3)nc(-c3ccccc3)n2)cc1 | 6.94 µM | 29 µM | > 2 | Not Active | < 50% |  |
| C#CCOc1ccc(-c2cc(-c3cccc(OCC#C)c3)nc(C)n2)cc1 | 5.88 µM | 8.09 µM | 2.6 |  |  | 21.1 µM |
| C#CCOc1ccc(-c2cc(-c3ccc(OCC#C)c(OC)c3)nc(C)n2)cc1 | 5.92 µM | 21.1 µM | 1.2 |  |  | 25 µM |
